beta cell repl – inducers of MIN6 beta-cell proliferation, primary screen, ATP luminescence, uHTS | actives 0.29% (n = 330,000) | proliferation, % at 10 µM | MIN6 cells proliferation, ATPlite luminescence, 48 h; cells starved in 0.2% serum; 100% = growth in 10% serum;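 active = compounds whose signal lies at least 3.5 SD above the mean of all wells on their plate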;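 note: 0% = DMSO-treated cells in low-serum medium and 100% = 10% serum control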
FLuc stim CS – FLuc activators, initial screening, artefact control for FLuc-dependent activation tests, biochemical, ATPlite luminescence; ATPlite luciferase biochemical, 10 min; 0 = ATP-free wells, 1 = DMSO control; activation factor at 10 µM; 200,000 tested, under 10 active; AID 1027, 2008;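 active = luciferase activation factor, scaled between plate controls, of at least 2 with compound at 10 µM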
Target sequence (P08659 whole entry, looked up): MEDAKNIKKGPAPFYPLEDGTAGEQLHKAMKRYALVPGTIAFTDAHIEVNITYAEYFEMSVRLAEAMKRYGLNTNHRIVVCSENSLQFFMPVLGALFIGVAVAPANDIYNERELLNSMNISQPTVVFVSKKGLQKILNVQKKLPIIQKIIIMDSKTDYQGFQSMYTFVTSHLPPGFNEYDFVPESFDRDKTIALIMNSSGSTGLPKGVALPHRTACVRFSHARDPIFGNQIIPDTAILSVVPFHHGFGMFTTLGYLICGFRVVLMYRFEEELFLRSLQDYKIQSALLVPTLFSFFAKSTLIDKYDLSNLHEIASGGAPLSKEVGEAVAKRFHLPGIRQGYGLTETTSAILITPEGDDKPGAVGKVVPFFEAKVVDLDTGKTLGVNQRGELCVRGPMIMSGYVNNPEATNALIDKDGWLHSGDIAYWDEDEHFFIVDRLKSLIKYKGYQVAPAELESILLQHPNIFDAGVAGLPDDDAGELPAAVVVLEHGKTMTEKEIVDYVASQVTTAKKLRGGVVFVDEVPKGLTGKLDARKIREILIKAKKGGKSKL
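Assay system: Luciferase/luciferin reagent mix; Medium: PBS as buffer for the ATP substrate; Dosing: test compounds dosed from 2 mM stocks in 100% DMSO; Times: 10 min, room temperature; Signal: luminescence from luciferase reaction; Read-out: luciferase activation; Controls: No-ATP low control, compound-free enzyme-plus-ATP high control.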
TRAIL sens C8 – viability loss with TRAIL in NB7+C8 cells, primary screen, TRAIL sensitizer project, cell-based, ATPlite luminescence | actives 1% (n = 360,000) | AID 624354, 2012 | inhibition (viability loss, TRAIL sensitization), % at 10 µM;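 active = compounds causing at least 50% loss of cell viability in the single-dose screen, relative to plate controls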
PPC-1+TRAIL kill – compounds killing PPC-1 cancer cells with TRAIL present, primary screen, TRAIL potentiator project, ATPLite luminescence, uHTS; PPC-1 cells + TRAIL, ATPLite viability luminescence; cell killing (% activity), % at 4 µM or 5 µM; actives 0.41% (n = 220,000); AID 1443, 2008;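 active = cell killing above 50% in the first pass at 4 µM, then a duplicate retest at 5 µM averaging 50% or more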;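 note: plate controls were cells with TRAIL plus DMSO for no effect and medium-only wells lacking cells for full effect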
FLuc inhib CS – firefly luciferase enzyme inhibitors, primary screen, artefact control for luciferase-based inhibitor screens, biochemical, luminescence, ATPLite; actives 1.5% (n = 200,000); AID 1006, 2008; inhibition, % at 10 µM; 10 min;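 active = inhibition above about 50% when tested at 10 µM, limit read from the data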
hiPSC survival – enhancers of single-cell hiPSC survival, primary screen, ATPlite luminescence. actives 0.044% (n = 360,000). survival enhancement, % at 20 µM. AID 602274, 2012. 100% = ROCK inhibitor wells, 0% = DMSO; in the data active = survival enhancement above about 18%;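 note: cells exposed to compounds for 16 hours before the ATP read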
* = called active by the depositor; nt = not tested or not shown. An excerpt weighted towards active compounds, which were near 1.8% of everything screened.

SMILES	beta cell repl	FLuc stim CS	TRAIL sens C8	PPC-1+TRAIL kill	FLuc inhib CS	hiPSC survival
CC(=O)Nc1cnc(NC(=O)c2cccc(F)c2)cc1C	-0.6	0.9	-5.9	37.1	11.0	0.1
CN(C)S(=O)(=O)c1ccc(C(=O)Nc2nnc(SCc3ccccc3)s2)cc1	0.4	1	4.8	3.0	-1.1	-1.1
CN(C)CCCN(C(=O)c1nc2ccccc2s1)c1nc2ccc(F)cc2s1	-2.8	nt	1.8	nt	nt	-0.3
Cc1cccc(OCCNC(=O)CCc2ccccc2)c1	2.7	nt	-9.1	nt	nt	3.2
COC(=O)c1ccc(SCC(=O)NCc2ccccc2)c([N+](=O)[O-])c1	-1.7	nt	-1.4	nt	nt	-0.4
Cc1[nH]n(-c2cccc(Cl)c2)c(=O)c1C=NCc1ccco1	-2.8	0.3	7.6	-0.1	65.2*	2.4
CCNC(=S)NNC(=O)c1cc(-c2cccc(OCC)c2)nc2ccccc12	2.9	0.4	7.9	16.3	58.2*	-0.9
CCCCCc1cc(=O)c2ccccc2o1	0.8	nt	-5.3	nt	nt	1.9
O=C(Nc1ccc(Cl)cc1Cl)c1n[nH]c(Cn2cncn2)n1	-4.5	0.4	13.6	26.7	63.7*	-0.2
COC(=O)c1c(C)[nH]c(C(=O)/C=C/c2ccccc2)c1C	0.0	0.4	29.0	35.6	58.2*	-2.9
CC(=O)N1CCN(C(=O)COC(=O)COc2c(C)cc(C)cc2C)CC1	-2.9	nt	-5.5	nt	nt	0.6
CC1(C(=O)NS(=O)(=O)C2CC2)CCCN(C(=O)Cc2ccc3ccccc3c2)C1 (centres undefined)	nt	nt	-2.6	nt	nt	1.2
Cc1ccc(NC(=O)CSc2nc3ccc(Nc4nc(N5CCOCC5)nc(N5CCOCC5)n4)cc3s2)cc1	-5.9	nt	55.2*	nt	nt	0.1
CCC(=O)OCC(=O)c1cc(C)n(-c2ccc(Br)cc2)c1C	-0.1	0.4	7.3	-2.9	59.2*	0.4
CCOc1ccc(/C=N/Nc2ccccn2)cc1OC	-1.6	0.4	26.3	13.9	58.3*	-0.7
COC(=O)[C@]1(C)N[C@H](CN(C)C(=O)COc2ccccc2)[C@@H]2C(=O)N(C)C(=O)[C@@H]21	-1.3	nt	-9.2	nt	nt	0.4
CN1/C(=C\C(=O)c2cccnc2)Sc2ccccc21	-1.3	0.5	18.7	16.5	54.7*	-3.0
CN(C)c1ccc(C(=S)Nc2ccccc2)cc1	0.0	0.4	42.6	34.6	55.8*	-1.8
Cc1cccc(C(=O)NCCc2csc(C)n2)c1	-0.8	1	11.9	12.5	-3.8	-0.7
CCOC(=O)/C=C(C)\C=C\c1c[nH]c2ccccc12	-1.2	nt	2.5	12.5	nt	0.2
O=C(N/N=C/c1cn(-c2ccccc2)nc1-c1cc2ccccc2o1)c1ccncc1	-6.0	0.7	44.9	12.1	25.5	-2.4
CCOc1ccc(NCC(=O)N/N=C/C=C/c2ccccc2)cc1	-3.0	0.4	12.4	36.3	55.9*	-1.6
N#CCCN(CCC#N)C(=O)C1c2ccccc2Oc2ccccc21	2.5	nt	3.9	nt	nt	-0.6
O=c1cc(-c2ccccc2)nc2cc(-c3ccc(F)cc3)[nH]n12	-3.7	nt	55.7*	nt	nt	0.7
CC(=O)Nc1ccc(S(=O)(=O)NC(CSc2ccc(C(=O)O)cc2[N+](=O)[O-])C(=O)O)cc1 (centres undefined)	3.4	nt	-11.3	nt	nt	0.4
SMILES	beta cell repl	FLuc stim CS	TRAIL sens C8	PPC-1+TRAIL kill	FLuc inhib CS	hiPSC survival
O=C1c2ccccc2NC(c2ccccc2)N1/N=C/c1ccccc1 (centres undefined)	-2.9	1	54.7*	36.0	3.1	0.1
CN=c1scc(-c2ccco2)n1/N=C/c1ccc(O)c(O)c1	-5.4	0.1	38.4	28.7	87.7*	-2.9
Cc1onc(-c2c(F)cccc2Cl)c1C(=O)N1CCN(c2ncc(Br)cn2)CC1	1.2	nt	9.2	14.8	nt	1.6
O=C(NC(c1ccccc1)c1ccsc1)C1CCN(Cc2ccc(Oc3ccccc3)cc2)CC1 (centres undefined)	nt	nt	-2.1	nt	nt	1.0
CCOc1ccc(-c2cc(C(=O)N3CCC(C)CC3)c3ccccc3n2)cc1	-5.4	nt	54.0*	nt	nt	-0.3
C(=N\Nc1nccc(-c2cccnc2)n1)/c1ccccc1	1.9	nt	28.5	13.2	nt	-0.9
Cc1ccc(N=Nc2c(C)[nH]n(C(N)=S)c2=O)cc1C	0.0	0.7	20.3	20.5	33.3	-1.8
COc1cccc(CC(NC(C)=O)C(=O)NC2CCN(c3nnnn3-c3ccccc3)CC2)c1OC (centres undefined)	-1.1	1.1	-5.9	11.7	-5.1	4.0
NC(=S)N/N=C\c1c2ccccc2cc2ccccc12	nt	1	-4.1	60.6*	-1.9	-2.0
O=C(Nc1nnc(-c2cc(Cl)ccc2Cl)o1)c1ccco1	-5.0	nt	51.8*	nt	nt	-0.5
CCOc1cccc2sc(N(CCCN(C)C)C(=O)c3ccc(S(=O)(=O)N4CCc5ccccc5C4)cc3)nc12	-7.2	nt	68.3*	nt	nt	0.1
COCCNc1nc(NCCOc2ccccc2)c2sc(-c3ccccc3)cc2n1	nt	nt	9.5	nt	nt	-2.9
CCn1nc(C(=O)OCC(=O)c2cc(C)n(Cc3cccs3)c2C)c2ccccc2c1=O	-2.8	0.4	21.1	-2.0	57.5*	-4.4
CN(C)c1ccc(-c2noc(-c3ccccc3O)n2)cc1	-1.2	0.4	40.5	32.6	57.9*	-3.0
COc1ccccc1C=NN=C(N)C(N)=NN=Cc1ccccc1OC	nt	nt	-0.2	nt	nt	-0.5
COC(=O)CC1C(=O)NCCN1C(=S)Nc1ccccc1Cl (centres undefined)	-3.3	1.1	-1.4	-0.6	-5.9	2.8
CC(C)n1c(/C=C/c2ccccc2)nc2ccccc21	-2.4	0.3	51.6*	32.7	70.5*	-1.7
CCN1CCN(Cc2ccc(NC(=O)c3ccc(C)c(NC(=O)c4c[nH]c5cc(C(F)(F)F)ccc5c4=O)c3)cc2C(F)(F)F)CC1	-8.1	nt	94.8*	26.9	nt	-2.0
Oc1ccc(/C=N/NC(=S)N/N=C/c2ccc(O)cc2)cc1	-3.9	0	5.4	22.7	95.8*	0.1
c1ccc(-c2nnc3sc(CN4CCC5(CC4)OCCO5)cn23)cc1	0.4	1.1	65.0*	4.6	-6.7	-0.8
COc1ccc(NC(=O)CSc2n[nH]c(-c3ccccc3)n2)cc1S(N)(=O)=O	-4.4	nt	2.8	nt	nt	-0.1
COc1ccc(/C=N/OC(=O)Nc2ccccc2OC)cc1	-5.3	0.2	52.1*	29.4	84.5*	-1.0
Cc1nnc(NC(=O)c2ccc(S(=O)(=O)C(F)F)cc2)s1	-4.7	nt	50.4*	25.7	nt	-0.8
N#C/C(=C\c1cccs1)C(=O)NCc1ccccc1	2.6	1	-1.7	2.5	4.8	5.9
OC(c1cc(C(F)(F)F)nc2c(C(F)(F)F)cccc12)C1CCCCN1 (centres undefined)	-8.0	nt	31.6	nt	nt	-4.1
Cc1ccc(C(=O)NCCc2csc(C)n2)cc1	-1.7	0.4	38.7	38.7	57.6*	-1.5
O=C(NC1CCCC1)C1CC(O)CN1C(=O)Nc1ccccc1 (centres undefined)	0.9	nt	-7.9	nt	nt	-0.5

Screening data as filed in PubChem BioAssay.
